Source: the EternaBench riboswitch data

Test system: MS2 coat protein
Experiment: apparent Kd, MS2 coat protein; higher = weaker binding; RNA-MaP array; FMN 200 µM where present
How it was run: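 Stalled E. coli RNA polymerase transcribed each design on Illumina sequencing-chip clusters. The clusters were titrated with SNAP-549-labelled MS2 coat protein, starting at 0.7 or 1.5 nM and doubling up to 3 µM, first without ligand and then with constant ligand, in 100 mM Tris-HCl pH 7.5, 80 mM KCl, 4 mM MgCl2, BSA, DTT, yeast tRNA and Tween-20. Green signal was normalised to red-channel RNA signal and to the control-cluster median Fmax. The apparent Kd is the median of filtered binding-curve fits made for each cluster.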

[1] = designed as: OFF switch for flavin mononucleotide, no ligand
[2] = ligand present: flavin mononucleotide, designed as: OFF switch for flavin mononucleotide
[3] = designed as: ON switch for flavin mononucleotide, no ligand
[4] = ligand present: flavin mononucleotide, designed as: ON switch for flavin mononucleotide

Sequence	apparent Kd [1]	apparent Kd [2]	apparent Kd [3]	apparent Kd [4]
UAUAUAUAGUAAGGAUAUGUAUUUAUUUGAUAAACAGAAGGUACUGACAUGAGGAUCACCCAUGUUUUAGUGUGGGCAUGUAGA	81.6 nM	131 nM	–	–
GAGAAGAAGUUAGGAUAUUGGAUAGGGACGGACUAAGAAGGAGCACAUACAUGAGGAUCACCCAUGUUAGAAGAAGAUCCUCCA	32.3 nM	25.5 nM	–	–
GGAAAGUGAGGAUAUGGUAAUUUAAUUAUUAAUUAAUUAAUCCAGAAGGCACAUGAGGAUCACCCAUGUAAAGG	35.9 nM	61.4 nM	–	–
GGUUGUCAUAGUCAUCCUUUCCGUACAUGAGGAUCACCCAUGUAGGAUAUGCUACUCACAGAGUAGCAGAAGGGCGUGUGUCUU	19 nM	19.6 nM	–	–
GGGUACAUCGGAGGAUAUCAUGUAAAUACAUGAGGAUCACCCAUGUCGAUGGAGCCAUCGGAGAUUGAGAAGGCCGAUGUACCG	–	–	14.3 nM	5.63 nM
AAACAUGUCCGAGGAUAUCUGGAAACAAUUCCAAGAGAAGGCGGACAUGAGGAUCACCCAUGUCUCUCCUCAUCAAAUCCAAGU	11.2 nM	67.1 nM	–	–
CUAGAUAUGUAAGGAUAUAUAGUGGAAUACACUAUAGAAGGUAUGUGAUAACAUGAGGAUCACCCAUGUCAUUGGAUAUCUAGA	–	–	67.5 nM	60.3 nM
CCCAAACUUGGGUUUGGUGGUGCAUAGGAUAUGCUUGAACAUGAGGAUCACCCAUGUACUAUUGUGCAGAAGGGUGCAUGGCAA	–	–	401 nM	29.1 nM
AAGUAGAUCCGAGGAUAUACAUAGCGGAAACGCAACAUGAGGAUCACCCAUGUAGAAGGCGGAUCUACAGGUACUAAAGUACCA	7.77 nM	13.5 nM	–	–
AAAAUGUCAGGAUAUGCGAAGGCGUCUGACAGACGAGGAUUGCAGAAGGGACAUGAGGAUCACCCAUGUAAAAA	50.6 nM	126 nM	–	–
GGCUGGCAGCUAGGAUAUGGGCGAUCACAUGAGGAUCACCCAUGUCAACAUCAAAACAAGAUUAACCAGAAGGAGCCGCGGGUU	–	–	18.4 nM	76.7 nM
CCCGACCAGAAGUCGGUACGGAGGAGAAGGCGCCUCCUGGGUCCACAUGAGGAUCACCCAUGUGGCGAGGAUAUCCUCAGUUUU	13.7 nM	119 nM	–	–
AUUUAAAUGUCAGGAUAUGGUAGAUUAUUCUUAUCAGAAGGGAUAAUUAUACUCAAGUACAUGAGGAUCACCCAUGUUAAAUCA	–	–	10.3 nM	10.3 nM
CUAGCGAGUGAGAAGGCCAGCUUUUAUACAUGAGGAUCACCCAUGUAGCCCUAAAGGGUAUGCAUGGAGGAUAUCACGAGCCUG	–	–	11.7 nM	7.03 nM
UUAGAGGAUUGAGGAUAUGCAGAGAGAUUAUGCGCGUCGCGCACAUGAGGAUCACCCAUGUAAGAGCAGAAGGUAACUAUGAUC	24.3 nM	21.8 nM	–	–
UACAAUCUAUCUGAGGAUAUCAUGAAAAAAACAUGAGGAUCACCCAUGUGCAGGAAAACUGCAUAUGAGAAGGCAGAUAGAUUGA	–	–	873 nM	26.9 nM
GUCUGGCUAGGAUAUACAGAAUCCACGAGUCGGUUGCCCUGACAUGAGGAUCACCCAUGUAGAAGGAGCGAGAA	17.9 nM	24.3 nM	–	–
GGUAAGAUGCAGAAGGUGUUAGCUAGAGCUACGACAUGAGGAUCACCCAUGUACUAGAAACAGUACAAGGAUAUGCAUCUUACA	–	–	17.1 nM	6.12 nM
GACUAGGCAGGAUAUACAUGAGGAUCACCCAUGUGUCUGCGUUGGGCACGUGAACACCGUAGAAGGGCCUUGAC	15.8 nM	35 nM	–	–
GGGUACAUCGGAGGAUAUCAUGUAAAGACAUGAGGAUCACCCAUGUCGAUGGAGACAUCGGAGAUUGAGAAGGCCGAUGUACCG	–	–	26.4 nM	6.19 nM
AAAACUGGAGGAUAUACAUGAGGAUCACCCAUGUGUGGAUGGGCUGUGUCGGCGUCAGGUAGAAGGCCACAAAA	70 nM	130 nM	–	–
CGAAGGGAGUCAGGAUAUGUUCCUUUCAUACGGACAGAAGGGACUCCUUACAUGAGGAUCACCCAUGUAAGGGUAGUCUUCAGG	60.7 nM	90.6 nM	–	–
UUAAAUCGAAACAUGAGGAUCACCCAUGUGUUGUAAUUAAUAUAGGAUAUGUGUAUACUUUUAUAAUAGAAGGAUGAUAAUACU	–	–	17.4 nM	12.1 nM
AAGUAGGAAGGAUAUACAUGGAUAUACAUUCAUGUGGACCUACAUGAGGAUCACCCAUGUAGAAGGUCCUAAUA	18.1 nM	12.1 nM	–	–
GGAUAGGACAGAGGAUAUACGUCCUAGAGAUACUAGCAAAAUUUCCUCACAUGAGGAUCACCCAUGUAGAAGGCUGUCCUAUCG	12.6 nM	141 nM	–	–
GGCGGGCGAAACAUGAGGAUCACCCAUGUGUUAUACUUAAUAUAGGAUAUGUUUAUACUUUUUGGGCAGAAGGAUGCGCCUGCC	–	–	37.9 nM	33.4 nM
GGUUGGCGAGGAUAUACAUGAGGAUCACCCAUGUGGUCCUGCGGUGGUAUCGCCCUUUGUAGAAGGCGCGGGUC	112 nM	117 nM	–	–
GCAAGAAUAGGAUAUACACCGUGUCAGCUUCUAUACAUCGCACAUGAGGAUCACCCAUGUAGAAGGGUUCUCUG	236 nM	217 nM	–	–

Sequence	apparent Kd [1]	apparent Kd [2]	apparent Kd [3]	apparent Kd [4]
CUCAAACAUGAGGAUCACCCAUGUGUUGUCAUGGGAGGAUAUCCCAGUUCGGUGACGUCGGGAGAAGGCCUAUGUC	–	–	113 nM	35.2 nM
UGUCCAUAGCAGAAGGACAUGAAUACAUGAGAAAACAUGAGGAUCACCCAUGUAGGAUAUGCUAUGGACUAAGAGCGAAAGCUC	12.2 nM	91.9 nM	–	–
UUAAUUUGGUGAUAUUAUGACAUUAGAAGGCUGUACAUGUUGAUACAUGAGGAUCACCCAUGUAUAGAGGAUAUAGACAAUUUU	48 nM	105 nM	–	–
AUGGAUACCACAGGAUAUAGCUAGCAUAGCUAGCUAGAAGGGUGGUCCAUCCUAUGUAAAUACAUGAGGAUCACCCAUGUGUCC	–	–	403 nM	207 nM
GGAUAGGACAGAGGAUAUACGUGCUAGAGAGACUAGCAAAAUUUCCUCACAUGAGGAUCACCCAUGUAGAAGGCUGUCCUAUCG	16.3 nM	432 nM	–	–
CUAUAUAUAUGAGGAUAUGUAUAUCCAACAUGAGGAUCACCCAUGUUGAGGAUCACCCAUGUAAAGCAGAAGGCAUAUAUAUAG	–	–	22.7 nM	13.4 nM
GGGUGACAUGAGGAUCACCCAUGUCAGGAUAUGCGCGCGCGCGCGAAAGUGUGUGUGUGUAGAAGGGACUGCCC	49.6 nM	81.2 nM	–	–
GUCAGCUCGUGAGGAUAUACAUCACUGCUUCGGCAGUGUAUUAAGAUAACAUGAGGAUCACCCAUGUAGAAGGCACGAGCUGAU	17 nM	28.5 nM	–	–
GGGCCCGGAGGAUAUACAAUCCCGGGUUGAAAGGCCCGGGUACAUGAGGAUCACCCAUGUAGAAGGUUGGGCCC	14.2 nM	17.3 nM	–	–
AGACUGAAUGUUAGGAUAUGGUUUCGGGUCUCGGACCAGAAGGAACAUGAGGAUCACCCAUGUGCCGUGGUUGU	29 nM	153 nM	–	–
GGAAGCUCAACGGAGCUAAGGUAGAAGGAUAUCCACGGCUAUAUCCACAUGAGGAUCACCCAUGUGGAGAAGGUCUAUCUUAAG	5.83 nM	10.4 nM	–	–
CAGAUCGGCGCAGGAUAUGUCGACAUGAGGAUCACCCAUGUAAACCUUGUCUGGUCCGGUGUGUGACAGAAGGGUGUCGGCCAU	31.5 nM	30.9 nM	–	–
GUGGUCAGACAUGAGGAUCACCCAUGUGGAAUAAAUAAGGAGAAGGAUAUCUAAUAUAGGAUAUAAGAGAAGGUUUGGUUGGUG	–	–	74 nM	68 nM
UGAUAGGACAGAGGAUAUACAGAUAGGAUCUACUAUCAAACAGUCCUAACAUGAGGAUCACCCAUGUAGAAGGCUGUCCUAUCU	20.9 nM	79.2 nM	–	–
GUUUUGAUAGGAUAUACAUGAGGAUCACCCAUGUCCCACCCGUUACCUCUGACCCUAUGUAGAAGGAUCGUUUG	34.3 nM	26.4 nM	–	–
UGAAAUCAUGUAGGAUAUGCAUGGCGAAGCUACGCAGAAGGACAUGAGGAUCACCCAUGUUCUAGCUACCGAGAACGGUGGCAA	20.9 nM	109 nM	–	–
GUAUGAGCGAUAGGAUAUACUGAGAUUGAAUGGGUAGAAGGAUCUCUUGUGGGAAAGACAUGAGGAUCACCCAUGUCACGGACC	–	–	186 nM	100 nM
UCAGGCUUCGAGAAGGACAUGAGGAUCACCCAUGUUAAUUUGAAGCAGCCGUGAGGCUGCAUCAUGUAGGAUAUCGGAGUCUGC	6.17 nM	10.2 nM	–	–
UGAUAGGACAGAGGAUAUACGUGCUAGAGAUACUAGCAAAAUUUCCUCACAUGAGGAUCACCCAUGUAGAAGGCUGUCCUAUCG	17.6 nM	453 nM	–	–
ACUGUUAAGACAGGAUAUCGAUUAUAACCUCUAAAACAUGAGGAUCACCCAUGUAGUCCGUAUUGCGAGAAGGGUCAUCUUAGA	–	–	274 nM	205 nM
GCGGCUAGUGCAGGAUAUCGGCGCGUGUAGCGCCGAGAAGGGCACAUGAGGAUCACCCAUGUGAUCAAUCACUGCUAAGGCCGC	4.83 nM	4.91 nM	–	–
CUAAAUCAUGUAGGAUAUGCAUGGCGAAGCUACGCAGAAGGACAUGAGGAUCACCCAUGUCACUCCGUCUGCGUACAGACGGAG	19.7 nM	92.3 nM	–	–
CAGUACUGAGGAUAUACAUGAGGAUCACCCAUGUGCUUUAGCUAGGAUACUAGCACCAGUAGAAGGCAGUACUG	10.6 nM	23.8 nM	–	–
AAUUAUUUACAGAAGGAGUAAGAUUAUGUAUUACUAGGAUAUGUUCACAUGAGGAUCACCCAUGUCAUUGUAGGUUUUUUAUGU	12 nM	9.95 nM	–	–
UCUUAUUGCAAGGAUAUGCAAUUUAUUUUUUAUGCAGAAGGUGCAACAUGAGGAUCACCCAUGUUUCCGGGCAU	13.8 nM	18.6 nM	–	–
GCCUGACAUGAGGAUCACCCAUGUGAGGAUAUUUGGAUUGAGGAGUAGCACAUAGUCCAAAGAAGGUAUGUGGG	24.7 nM	60.7 nM	–	–
GCUGACGAUGUAGGAUAUCUCGACGAUAAGUCGAGAGAAGGACAUGAGGAUCACCCAUGUAACUCUACGUCAGCGAGGAAACUC	16.8 nM	18 nM	–	–
